This is an account of results in ChEMBL document CHEMBL1121519, “Basic antiinflammatory compounds. N,N',N''-Trisubstituted guanidines” (J Med Chem, 1980).

The nature of data set [1]: Lethal dose in mice determined by Litchfield and Wilcoxon methods after peroral administration. It is filed as toxicity, organism-based. The conditions noted are these: mouse, in vivo, po. The essentials:
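Median lethal dose found after oral dosing of mice, four mice per dose level, and calculated by the Litchfield–Wilcoxon method.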

Data set [2] deals with Cyclooxygenase (Bos taurus) (UniProt O62664+O62698). Nature of the data set: Inhibition of prostaglandin synthetase in bovine seminal vesicle microsomes using Beckman liquid scintillation counter at 10 e-5 M. The conditions noted are these: Microsome.
Data set [3] in a line: Toxic score (3) was measured as lethal dose in orally administered mice. It is filed as toxicity, organism-based. The conditions noted are these: mouse, in vivo, po. The gist of the method:
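Score derived from mouse oral LD50 (Litchfield–Wilcoxon, four mice per dose), in mg/kg: >1000 = 3; 500-1000 = 2; <500 = 1.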

Data set [4] relates to Rattus norvegicus. Nature of the data set: Percent inhibition of carrageenan paw edema in rat, administered orally at a dose of one tenth of oral lethal dose in mice. The class given is functional. The gist of the method: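 1 h later, 0.1 mL of 1% carrageenan was injected into the right hind-paw plantar tissue. Paw swelling was measured by mercury-displacement plethysmometry 3 h after carrageenan, compared with controls.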
(The carrageenan paw model is a standard test of acute inflammation.)

Data set [5] has as its system Rattus norvegicus. Put plainly: Total score is the sum of scores obtained in the adjuvant arthritis, acute toxicity, carrageenan edema, and prostaglandin synthetase assay. The class given is functional.
The species entered for data set [6] is Rattus norvegicus. Nature of the data set: Tested for enhancement in the rat paw injected with carrageenan. The class given is functional.
For data set [7], the species on record is Rattus norvegicus. Nature of the data set: Tested for enhancement in the rat paw not injected with carrageenan. The class given is functional.
The species entered for data set [8] is Rattus norvegicus. Put plainly: Average percent inhibition of the swelling of both injected and non injected paw was measured. The class given is functional. The essentials: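 Adjuvant arthritis in inbred female Lewis rats, groups of six, acclimatized 2 weeks. Arthritis induced by injecting 0.1 mL M. butyricum in mineral oil (3 mg/mL) into right hind paw plantar tissue. Oral dosing daily from adjuvant day to day 28: 10 (mg/kg)/day if mouse oral LD50 ≥1000 mg/kg, else 5 (mg/kg)/day. Swelling of injected and noninjected paws measured day 28 by mercury-displacement plethysmometry; mean percent inhibition scored 0–3.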

As for `Cc1csc(/N=C(\Nc2cc(C)nc3ccccc23)NC2CCCCC2)n1`, the LD50 in data set [1] and in data set [3] was greater than 1000 mg/kg each time. The compound also came in with an inhibition in data set [2] of 89.3%. The Inhibition is on record as 38% with Rattus norvegicus [4] and less than 10% in the data set filed under Rattus norvegicus [8]. The Total score with Rattus norvegicus [5] is recorded as 7. In addition, the Enhancement in the data set filed under Rattus norvegicus [6] is on record as 15%; in the data set filed under Rattus norvegicus [7], 23%.

In general, LD50 refers to the dose at which mortality reaches 50%. Low values mean greater toxicity, high ones lower toxicity. For orientation: inhibition means the relative decrease from the control value, in per cent. Read a low inhibition as little suppression. A word on the Inhibition: it is the relative decrease from the control value, in per cent. High values mean a strong effect, low ones a weak effect.
